Screens: PubChem BioAssay, SRMLSC
HCT116 bCat-KO – beta-catenin-lacking colon tumor cell growth suppression | HCT116 beta-catenin knockout viability, CellTiter-Glo, 60 h; hits give low values | viability, % at 10 µM | actives 1.5% (n = 140,000) | AID 818;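 active = viability at or under a set limit, the compound median less 4 SD, cut at about 6% in these data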;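 also: 0% = Hyamine 1622 control at 20 µM and 100% = untreated cell control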
H69AR growth 86K – blocks growth of human H69AR lung tumor cells. viability, % at 10 µM. actives 6% (n = 85,000). AID 598. H69AR lung tumor viability, ATP luminescence, 72 h; hits give low values;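 active = viability at or below 40%; inactive = viability above 40%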;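 also: multidrug resistant small cell line overexpressing MRP-1 efflux transporter; 100% = mean luminescence of untreated control wells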
Lung fibro prol – blocks proliferation of human lung fibroblasts; viability, % at 10 µM; actives 1.1% (n = 85,000); LL 47 human lung fibroblast viability, ATP luminescence; hits give low values;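 active = viability at or below 50% in the single dose screen; inactive = viability above 50%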;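 also: compound exposure lasted 72 h before the ATP readout; 100% = median luminescence of untreated cell-only wells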
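material = human LL 47 lung fibroblast cells | dosing = compounds added from tenfold dosing solution, 0.1% DMSO final | timing = overnight cell rest, 72 h compound treatment at 37 °C | measured by = CellTiter-Glo luminescence measuring cellular ATP | evaluation = % viability versus median cells-only luminescence | control set = cell-only wells, no compound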
HCT116 PTEN-null – PTEN-deleted cell growth suppression; HCT116 PTEN-null viability, CellTiter-Glo, 60 h; hits give low values; viability, % at 10 µM; actives 1.2% (n = 140,000); AID 827;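 active = viability at or below a set limit, 4 SD under the median of all tested compounds, cut at about 3.7% in these data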;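 also: PTEN knockout HCT116 line with beta catenin targeted HCT116 as companion control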
HUVEC prolif 384 – inhibitors of human endothelial cell proliferation. HUVEC proliferation, CellTiter-Glo luminescence, 72 h; hits give low values. viability, % at 10 µM (by protocol). actives 1.1% (n = 86,000). AID 648;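 active = viability at or below 30%; inactive = viability above 30%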;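 also: 100% = median luminescence of DMSO-only cell control wells on each plate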
* hit, by the source's call; . = no result shown. Shown is part of a subset that was picked to be rich in hits.

SMILES	HCT116 bCat-KO	H69AR growth 86K	Lung fibro prol	HCT116 PTEN-null	HUVEC prolif 384
Nc1c(S(=O)(=O)c2cccc(Cl)c2)c2nc3ccccc3nc2n1/N=C/c1ccc(O)c(O)c1	1.1*	1.3*	14*	1.5*	6.0*
O=C(COc1nc2ccccc2nc1N1CCOCC1)Nc1cccc(S(=O)(=O)N2CCCCC2)c1	77	.	.	75	.
COc1ccc(C2=NN(C(C#N)c3ccc(OC)cc3)C(c3ccccc3)C2)cc1 (configuration not stated)	48	.	.	47	.
O=C(CN(Cc1ccc(F)cc1)S(=O)(=O)c1ccc(S(=O)(=O)N2CCOCC2)cc1)Nc1ccccc1	65	.	.	49	.
COc1ccc(-c2cc(C(F)(F)F)nc(SCCC(=O)N3CCOCC3)n2)cc1	90	39*	.	90	104
CCC(=O)Nc1nonc1-c1nc2ccccc2n1Cc1ccc(Cl)c(Cl)c1	.	16*	85	.	38
Cc1cccc(-n2c(CCc3ccccc3)nnc2SCC(=O)c2ccccc2)c1	85	.	.	83	.
Cc1nn(C)c(C)c1NC(=O)CSc1nc(Cc2ccccc2)nc2c1cnn2-c1ccccc1	.	5.3*	87	.	87
CCN(CC)C(=O)C1CCCN(c2ccc([N+](=O)[O-])cc2/C=N/NC(=O)c2cccc([N+](=O)[O-])c2)C1 (configuration not stated)	69	.	.	44	.
CCc1nnc(NC(=O)c2ccc(S(=O)(=O)N(CC)Cc3ccccc3)cc2)o1	18	21*	69	12	70
COc1ccc(Cn2c(-c3ccco3)nc3oc4cc(OC)ccc4c(=O)c3c2=O)cc1	45	20*	98	33	73
Cc1cccc2nc(-c3cccc(NC(=O)c4ccc(Cl)cc4)c3)cn12	91	.	.	88	.
Cn1c2c(c(=O)n(C)c1=O)C(C(F)(F)F)(C(F)(F)F)N=C(CCC1CCCCC1)N2	17	.	.	15	.
CSCCC(NC(=O)c1ccc(Cl)cc1)C(=O)NC(C)(C)C (configuration not stated)	91	.	.	94	.
CCCCC[n+]1ccn(C2=C([O-])c3ccccc3C(=O)/C2=N\S(=O)(=O)c2ccccc2)c1	3.3*	25*	76	5	11*
CCC(C)n1c(SCC(=O)Nc2cc(C)on2)nc2ccccc2c1=O (configuration not stated)	60	26*	97	61	80
CN1CCN(S(=O)(=O)c2ccc(NC(=O)Nc3cccc(Cl)c3)cc2)CC1	22	35*	83	24	3.2*
COc1ccc(-c2nnc(NC(=O)c3ccc(S(=O)(=O)N4CCCc5ccccc54)cc3)o2)cc1	14	17*	63	15	3.0*
COc1ccc(OCc2ccc(C(=O)NN)cc2)cc1	92	.	.	112	.
CC1(C)CC(=O)c2cc(C(=O)O)c(=O)n(-c3ccccc3)c2C1	106	102	102	110	101
O=C(O)CSc1nc(-c2ccccc2)nc2c1oc1ccccc12	95	65	96	106	91
CCN(CC)S(=O)(=O)c1cc(C(=O)Nc2cc(Cl)ccc2N2CCN(C)CC2)ccc1Cl	0.6*	.	.	0.5*	.
Cc1nc(SCC(=O)Nc2ccc(F)cc2)c2oc3ccccc3c2n1	92	91	89	80	72
S=C(N/N=C1\C2CN3CCN(C2)CC1(c1ccccc1)C3)Nc1ccccc1	89	.	.	96	.
COc1cccc(Nc2cc(C)nc3ccccc23)c1	52	76	84	52	98
SMILES	HCT116 bCat-KO	H69AR growth 86K	Lung fibro prol	HCT116 PTEN-null	HUVEC prolif 384
O/N=C\c1cccn1-c1ccc(Br)cc1	101	48	102	94	94
CC1CCCCC1NC(=S)Nc1ccc(SC(F)F)cc1 (configuration not stated)	40	32*	44*	11	42
CCOC(=O)C1=C(CSc2nc(C)cc(C)c2C#N)OC(N)=C(C#N)C1c1ccccc1 (configuration not stated)	100	81	101	90	98
Cn1cc(C(=O)c2ccc(Cl)cc2Cl)cc1C(=O)N/N=C(\N)COc1cccc(C(F)(F)F)c1	5.2*	27*	77	8	69
N#Cc1ncc(-c2ccc3c(c2)OCCOCCOCCOCCOCCO3)nc1C#N	3.8*	.	.	2.8*	.
Cn1cc(CN2CCc3ccccc3C2)c2ccccc21	88	70	95	90	89
O=C(Nc1ccc(S(=O)(=O)N2CCCCC2)cc1)c1ccccc1Cl	94	78	99	83	122
Cc1ccc(-c2csc(NC(=O)CCNC(=O)c3ccccc3Cl)n2)cc1	41	.	.	62	.
O=S(=O)(c1ccccc1)c1nc(Nc2cccc(O)c2)sc1Cl	58	.	.	66	.
CCNc1nc(NC(C)C)nc(ON=C(C)C)n1	84	.	.	99	.
Cc1ccccc1Cc1c(C)nc2c(C(=O)NCc3ccco3)cnn2c1C	85	40*	106	81	92
COCCn1c(N)c(S(=O)(=O)c2cccs2)c2nc3ccccc3nc21	96	73	98	89	99
